Starred links: 1 amine or outer side, 2 acyl side, 3 side chain; linkers in the order of their positions; H or OH if unused. Non-standard residues stand in square brackets, D forms with d. Residues, ends and D or L forms follow the SMILES beside them. Trp(1-CMe2(2S-oxiranyl)) = CC(C)([C@H]1CO1)n1cc(C[C@H](N)C(=O)O)c2ccccc21; Trp(1-(1,1-Me2-allyl)) = C=CC(C)(C)n1cc(C[C@H](N)C(=O)O)c2ccccc21; X3 = CC(C)([C@H](O)CCl)n1cc(C[C@H](N[*:1])C(=O)[*:2])c2ccccc21; Tyr(3-NO2) = N[C@@H](Cc1ccc(O)c([N+](=O)[O-])c1)C(=O)O; X1 = COC(OC)C(C)C[C@@H](C(=O)[*:2])N(C)[*:1]; X2 = C[C@H](CO)C[C@@H](C(=O)[*:2])N(C)[*:1]; Gly(E-crotyl) = C/C=C/C[C@H](N)C(=O)O; NMeL = CN[C@@H](CC(C)C)C(=O)O
What was measured:
[1] = tested on: Mycobacterium tuberculosis; experiment: Bactericidal activity against Mycobacterium tuberculosis H37Rv harboring LuxAB gene assessed as reduction in microbial growth by measuring reduction in relative luminescence units after 14 days by luminometric method; assay type: functional; settings: 336 h
In short: (§1)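 Viability was read from an H37Rv luminescent reporter strain carrying plasmid pMV306hsp+LuxAB+G13+CDE. It was incubated with compound for two weeks, with luminescence read on days 7 and 14.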

[2] = tested on: Mycobacterium tuberculosis; experiment: Bactericidal activity against Mycobacterium tuberculosis H37Rv harboring LuxAB gene assessed as reduction in microbial growth by measuring reduction in relative luminescence units after 7 days by luminometric method; assay type: functional; settings: 168 h; in short: as §1

C/C=C/C[C@@H]1NC(=O)[C@H](CC(C)C)NC(=O)[C@H](CC(C)C(OC)OC)N(C)C(=O)[C@H](C)NC(=O)[C@H](Cc2ccc(O)c([N+](=O)[O-])c2)NC(=O)[C@H](CC(C)C)N(C)C(=O)[C@H](Cc2cn(C(C)(C)[C@H]3CO3)c3ccccc23)NC1=O (stereo partly drawn) (cyclo(A[X1]L[Gly(E-crotyl)][Trp(1-CMe2(2S-oxiranyl))][NMeL][Tyr(3-NO2)]))
MBC [1]: 1.1 µM | MBC [2]: > 10 µM

C/C=C/C[C@@H]1NC(=O)[C@H](CC(C)C)N2C(=O)[C@H](C[C@@H](C)[C@H]2O)N(C)C(=O)[C@H](C)NC(=O)[C@H](Cc2ccc(O)c([N+](=O)[O-])c2)NC(=O)[C@H](CC(C)C)N(C)C(=O)[C@H](Cc2cn(C(C)(C)[C@H](O)CO)c3ccccc23)NC1=O
MBC [1]: 0.58 µM | MBC [2]: > 10 µM

NNC(=O)c1ccncc1 [ISONIAZID]
MBC [1]: 4 µM | MBC [2]: 0.99 µM

C/C=C/C[C@@H]1NC(=O)[C@H](CC(C)C)NC(=O)[C@H](CC(C)C)N(C)C(=O)[C@H](C)NC(=O)[C@H](Cc2ccc(O)c([N+](=O)[O-])c2)NC(=O)[C@H](CC(C)C)N(C)C(=O)[C@H](Cc2cn(C(C)(C)[C@H]3CO3)c3ccccc23)NC1=O (cyclo(A[NMeL]L[Gly(E-crotyl)][Trp(1-CMe2(2S-oxiranyl))][NMeL][Tyr(3-NO2)]))
MBC [1]: 1 µM | MBC [2]: > 10 µM

CO[C@H]1/C=C/O[C@@]2(C)Oc3c(C)c(O)c4c(O)c(c(/C=N/N5CCN(C)CC5)c(O)c4c3C2=O)NC(=O)/C(C)=C\C=C\[C@H](C)[C@H](O)[C@@H](C)[C@@H](O)[C@@H](C)[C@H](OC(C)=O)[C@@H]1C [RIFAMPIN]
MBC [1]: 0.12 µM | MBC [2]: 0.24 µM

C/C=C/C[C@@H]1NC(=O)[C@H](CC(C)C)N2C(=O)[C@H](C[C@](C)(O)[C@H]2O)N(C)C(=O)[C@H](C)NC(=O)[C@H](Cc2ccc(O)c([N+](=O)[O-])c2)NC(=O)[C@H](CC(C)C)N(C)C(=O)[C@H](Cc2cn(C(C)(C)[C@H]3CO3)c3ccccc23)NC1=O
MBC [1]: 4.6 µM | MBC [2]: > 10 µM

C=CC(C)(C)n1cc(C[C@@H]2NC(=O)[C@H](C/C=C/C)NC(=O)[C@H](CC(C)C)NC(=O)[C@H](CC(C)C)N(C)C(=O)[C@H](C)NC(=O)[C@H](Cc3ccc(O)cc3)NC(=O)[C@H](CC(C)C)N(C)C2=O)c2ccccc21 (HELM PEPTIDE1{A.[meL].L.[C/C=C/C[C@H](N[*:1])C(=O)[*:2]].[C=CC(C)(C)n1cc(C[C@H](N[*:1])C(=O)[*:2])c2ccccc21].[meL].Y}$PEPTIDE1,PEPTIDE1,1:R1-7:R2$$$V2.0)
MBC [1]: 5.2 µM | MBC [2]: > 10 µM

C=CC(C)(C)n1cc(C[C@@H]2NC(=O)[C@H](C/C=C/C)NC(=O)[C@H](CC(C)C)NC(=O)[C@H](C[C@H](C)CO)N(C)C(=O)[C@H](C)NC(=O)[C@H](Cc3ccc(O)c([N+](=O)[O-])c3)NC(=O)[C@H](CC(C)C)N(C)C2=O)c2ccccc21 (cyclo(A[X2]L[Gly(E-crotyl)][Trp(1-(1,1-Me2-allyl))][NMeL][Tyr(3-NO2)]))
MBC [1]: 9.6 µM | MBC [2]: > 10 µM

C/C=C/C[C@@H]1NC(=O)[C@H](CC(C)C)N2C(=O)[C@H](CC(C)[C@H]2O)N(C)C(=O)[C@H](C)NC(=O)[C@H](Cc2ccc(O)c([N+](=O)[O-])c2)NC(=O)[C@H](CC(C)C)N(C)C(=O)[C@H](Cc2cn(C(C)(C)[C@H]3CO3)c3ccccc23)NC1=O (some centres undefined)
MBC [1]: 0.88 µM | MBC [2]: > 10 µM

C/C=C/C[C@@H]1NC(=O)[C@H](CC(C)C)NC(=O)[C@H](CC(C)C)N(C)C(=O)[C@H](C)NC(=O)[C@H](Cc2ccc(O)c([N+](=O)[O-])c2)NC(=O)[C@H](CC(C)C)N(C)C(=O)[C@H](Cc2cn(C(C)(C)[C@H](O)CCl)c3ccccc23)NC1=O (cyclo(A[NMeL]L[Gly(E-crotyl)][X3][NMeL][Tyr(3-NO2)]))
MBC [1]: 3.1 µM | MBC [2]: > 10 µM

C=CC(C)(C)n1cc(C[C@@H]2NC(=O)[C@H](C/C=C/C)NC(=O)[C@H](CC(C)C)NC(=O)[C@H](CC(C)C)N(C)C(=O)[C@H](C)NC(=O)[C@H](Cc3ccc(O)c([N+](=O)[O-])c3)NC(=O)[C@H](CC(C)C)N(C)C2=O)c2ccccc21 (cyclo(A[NMeL]L[Gly(E-crotyl)][Trp(1-(1,1-Me2-allyl))][NMeL][Tyr(3-NO2)]))
MBC [1]: 4.5 µM | MBC [2]: > 10 µM

C/C=C/C[C@@H]1NC(=O)[C@H](CC(C)C)NC(=O)[C@H](CC(C)C)N(C)C(=O)[C@H](C)NC(=O)[C@H](Cc2ccc(O)c([N+](=O)[O-])c2)NC(=O)[C@H](CC(C)C)NC(=O)[C@H](Cc2cn(C(C)(C)[C@H]3CO3)c3ccccc23)NC1=O (cyclo(A[NMeL]L[Gly(E-crotyl)][Trp(1-CMe2(2S-oxiranyl))]L[Tyr(3-NO2)]))
MBC [1]: 2.2 µM | MBC [2]: > 10 µM

Reference: ChEMBL document CHEMBL4613246, “Antimycobacterial Rufomycin Analogues from Streptomyces atratus Strain MJM3502” (J Nat Prod, 2020)
